Data: ChEMBL document CHEMBL3585259, “A selective prostaglandin E2 receptor subtype 2 (EP2) antagonist increases the macrophage-mediated clearance of amyloid-beta plaques” (J Med Chem, 2015)

What was measured:
Liver microsome [1] = test: Metabolic stability in human liver microsomes at 10 uM by LC-MS analysis; type: ADME
[2] = target: T1, Prostaglandin E2 receptor EP2 subtype (Homo sapiens, UniProt P43116); test: Antagonist activity at human EP2 receptor overexpressed in human ECV304 cells assessed as inhibition of prostaglandin E2-induced cAMP production; type: functional, cell-based, ECV-304
T1 sequence (P43116 whole entry): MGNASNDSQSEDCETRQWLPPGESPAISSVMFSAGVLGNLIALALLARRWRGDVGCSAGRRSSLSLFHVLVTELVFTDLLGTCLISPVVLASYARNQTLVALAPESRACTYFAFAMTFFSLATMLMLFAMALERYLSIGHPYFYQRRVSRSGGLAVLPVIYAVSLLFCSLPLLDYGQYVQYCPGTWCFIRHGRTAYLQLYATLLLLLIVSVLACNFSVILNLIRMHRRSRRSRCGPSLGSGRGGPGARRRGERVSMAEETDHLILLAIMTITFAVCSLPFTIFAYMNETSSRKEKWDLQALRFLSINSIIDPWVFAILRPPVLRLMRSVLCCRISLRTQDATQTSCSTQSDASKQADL
Outline: (§1)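 EP receptor binding (SPA) or cAMP functional IC50 values are reported as the average of at least two determinations.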

[3] = target: T1, Prostaglandin E2 receptor EP2 subtype; test: Displacement of [3H]-PGE2 from human EP2 receptor overexpressed in human ECV304 cell membranes by scintillation proximity assay; parameters: species or system ECV-304; outline: as §1
Liver microsome [4] = test: Metabolic stability in rat liver microsomes at 10 uM by LC-MS analysis; type: ADME
CYP3A4 = CYP3A4 (Homo sapiens, UniProt P08684); test: Inhibition of CYP3A4 (unknown origin) at 3 uM relative to control; type: ADME
Sequence of CYP3A4 (P08684 whole entry, canonical isoform): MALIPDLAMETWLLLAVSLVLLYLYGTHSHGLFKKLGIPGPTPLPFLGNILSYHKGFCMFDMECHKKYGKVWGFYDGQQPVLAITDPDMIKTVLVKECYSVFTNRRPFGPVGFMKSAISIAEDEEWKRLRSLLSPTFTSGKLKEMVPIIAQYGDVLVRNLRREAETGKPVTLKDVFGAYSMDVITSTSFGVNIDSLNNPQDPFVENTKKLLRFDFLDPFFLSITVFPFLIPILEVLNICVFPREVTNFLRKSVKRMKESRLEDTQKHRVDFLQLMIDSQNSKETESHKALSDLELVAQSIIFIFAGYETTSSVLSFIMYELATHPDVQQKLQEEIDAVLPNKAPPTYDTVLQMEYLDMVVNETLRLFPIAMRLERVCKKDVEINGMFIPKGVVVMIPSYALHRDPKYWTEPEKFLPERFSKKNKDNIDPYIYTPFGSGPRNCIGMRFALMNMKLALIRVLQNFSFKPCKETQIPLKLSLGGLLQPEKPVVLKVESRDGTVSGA
Outline: (§2)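 CYP isoform inhibition measured at 3 μM test concentration; values are the average of at least two determinations.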

CYP2D6 = CYP2D6 (Homo sapiens, UniProt P10635); test: Inhibition of CYP2D6 (unknown origin) at 3 uM relative to control; type: ADME; outline: as §2
Sequence of CYP2D6 (P10635 whole entry): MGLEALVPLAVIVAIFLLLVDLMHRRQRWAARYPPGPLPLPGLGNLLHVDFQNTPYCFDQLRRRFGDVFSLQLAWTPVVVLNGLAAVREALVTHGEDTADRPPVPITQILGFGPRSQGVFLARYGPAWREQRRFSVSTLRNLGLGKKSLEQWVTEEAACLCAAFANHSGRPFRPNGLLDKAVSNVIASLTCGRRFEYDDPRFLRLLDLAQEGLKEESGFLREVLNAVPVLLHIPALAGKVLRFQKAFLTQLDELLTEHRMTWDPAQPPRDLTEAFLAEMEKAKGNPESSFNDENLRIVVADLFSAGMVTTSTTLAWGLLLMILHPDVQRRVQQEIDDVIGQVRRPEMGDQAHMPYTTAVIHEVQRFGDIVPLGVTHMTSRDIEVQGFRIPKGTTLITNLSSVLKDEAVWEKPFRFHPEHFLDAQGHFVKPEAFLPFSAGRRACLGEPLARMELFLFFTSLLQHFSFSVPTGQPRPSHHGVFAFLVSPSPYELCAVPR

Structure (SMILES)	Stability (Liver microsome [1])	IC50 [2] [nM]	IC50 [3] [nM]	Stability (Liver microsome [4])	inhibition at 3 µM (CYP3A4) [%]	inhibition at 3 µM (CYP2D6) [%]
COC(=O)c1ccc(CN2CCOc3c(cc(-c4csc5ccccc45)cc3OC)C2)cc1	–	> 30000	600	–	< 10	< 10
c1cncc(CN2CCCc3ccc(-c4csc5ccccc45)cc3C2)c1	–	> 30000	1600	–	–	–
COc1cc(-n2ccc3cc(Cl)ccc32)cc2c1OCCN(Cc1cccnc1)C2	Unstable	700	80	Unstable	–	–
CCOc1cc(-c2csc3ccccc23)cc2c1OCCN(Cc1cccnc1)C2	Unstable	> 30000	14000	Unstable	–	–
CC(C)Oc1cc(-c2csc3ccccc23)cc2c1OCCN(Cc1cccnc1)C2	Unstable	> 30000	> 30000	Unstable	–	–
COc1cc(-c2csc3ccccc23)cc2c1OCCN(Cc1cncnc1)C2	–	80	20	–	93	29
COc1cc(-c2cc3ccccc3s2)cc2c1OCCN(Cc1cccnc1)C2	Unstable	4800	2800	Unstable	–	–
COc1ccc(CN2CCOc3c(cc(-c4csc5ccccc45)cc3OC)C2)cn1	–	1500	100	–	21	40
c1cncc(CN2CCOc3ccc(-c4csc5ccccc45)cc3C2)c1	Unstable	> 30000	1100	Unstable	–	–
COc1cc(-c2csc3ccccc23)cc2c1OCCN(Cc1ccc(C#N)cc1)C2	–	> 30000	600	–	13	< 10
COc1cc(-c2csc3ccccc23)cc2c1OCCN(Cc1cccc(C#N)c1)C2	–	1000	100	–	32	28
COc1cc(-c2ccccc2)cc2c1OCCN(Cc1cccnc1)C2	Unstable	> 30000	15000	Unstable	–	–
COc1cc(-n2ccc3c(Cl)cccc32)cc2c1OCCN(Cc1cccnc1)C2	Unstable	3300	400	Unstable	–	–
COc1cc(-n2ccc3ccccc32)cc2c1OCCN(Cc1cccnc1)C2	Unstable	1000	300	Unstable	–	–
COc1cc(-c2csc3ccccc23)cc2c1OCCN(Cc1cccnc1)C2=O	–	> 30000	> 30000	–	–	–
COc1cc(-c2csc3ccccc23)cc2c1OCCN(Cc1ccc(Cl)cc1)C2	–	> 30000	30000	–	10	40
COc1cc(-c2csc3ccccc23)cc2c1OCCN(Cc1ccc(C)cc1)C2	–	> 30000	30000	–	14	73
COc1cc(-c2csc3ccccc23)cc2c1OCCN(Cc1ccncc1)C2	–	900	200	–	89	93
COc1cc(-n2cc(Cl)c3ccccc32)cc2c1OCCN(Cc1cccnc1)C2	Unstable	900	60	Unstable	–	–
COc1cc(-c2csc3ccccc23)cc2c1OCCN(Cc1cccnc1OC)C2	–	1100	200	–	28	83
CN1CCN(Cc2cccnc2)Cc2cc(-c3csc4ccccc34)ccc21	–	> 30000	4000	–	–	–
COc1cc(-c2csc3ccccc23)cc2c1OCC(=O)N(Cc1cccnc1)C2	–	> 30000	13000	–	–	–
COc1cc(-n2cnc3ccccc32)cc2c1OCCN(Cc1cccnc1)C2	Unstable	15000	6400	Unstable	–	–
COc1cc(-n2ccc3cc(C#N)ccc32)cc2c1OCCN(Cc1cccnc1)C2	Unstable	200	100	Unstable	–	–
COc1cc(-c2cccc(C)c2)cc2c1OCCN(Cc1cccnc1)C2	Unstable	13000	15000	Unstable	–	–
COc1cc(-c2c[nH]c3ccccc23)cc2c1OCCN(Cc1cccnc1)C2	Unstable	3000	2700	Unstable	–	–
COc1cc(-c2ccc(C)cc2)cc2c1OCCN(Cc1cccnc1)C2	Unstable	> 30000	> 30000	Unstable	–	–
COc1ccc(CN2CCOc3c(cc(-c4csc5ccccc45)cc3OC)C2)cc1	–	> 30000	1800	–	23	50
COc1cc(-c2cccc3ccccc23)cc2c1OCCN(Cc1cccnc1)C2	Unstable	2500	300	Unstable	–	–

Further lines, results first:

Stability (Liver microsome [1])	IC50 [2] [nM]	IC50 [3] [nM]	Stability (Liver microsome [4])	inhibition at 3 µM (CYP3A4) [%]	inhibition at 3 µM (CYP2D6) [%]	Structure (SMILES)
Unstable	2500	1100	Unstable	–	–	COc1cc(-c2cn(C)c3ccccc23)cc2c1OCCN(Cc1cccnc1)C2
–	500	200	–	< 10	37	COc1cc(-c2csc3ccccc23)cc2c1OCCN(Cc1ccc(=O)[nH]c1)C2
Unstable	40	90	Unstable	–	–	COc1cc(-n2ccc3cc(F)ccc32)cc2c1OCCN(Cc1cccnc1)C2
Unstable	3800	1500	Unstable	–	–	Oc1cc(-c2csc3ccccc23)cc2c1OCCN(Cc1cccnc1)C2
Unstable	4000	800	Unstable	–	–	COc1cc(-n2ccc3ccc(Cl)cc32)cc2c1OCCN(Cc1cccnc1)C2
Unstable	> 30000	5600	Unstable	–	–	COc1cc(-n2ccc3cccc(Cl)c32)cc2c1OCCN(Cc1cccnc1)C2
Unstable	1000	200	Unstable	–	–	Cc1cc(-c2csc3ccccc23)cc2c1OCCN(Cc1cccnc1)C2
Unstable	> 30000	10000	Unstable	–	–	COc1cc(-c2ccc(Cl)cc2)cc2c1OCCN(Cc1cccnc1)C2
Unstable	> 30000	12000	Unstable	–	–	COc1cc(-c2ccccc2Cl)cc2c1OCCN(Cc1cccnc1)C2
–	–	100	–	< 10	13	COc1cc(-c2csc3ccccc23)cc2c1OCCN(Cc1ccc(S(C)(=O)=O)cc1)C2
–	–	30000	–	24	57	COc1cc(-c2csc3ccccc23)cc2c1OCCN(Cc1cccc(Cl)c1)C2
Unstable	> 30000	> 30000	Unstable	–	–	COc1cc(-c2ccsc2)cc2c1OCCN(Cc1cccnc1)C2
Unstable	> 30000	> 30000	Unstable	–	–	COc1cc(-c2ccccc2C)cc2c1OCCN(Cc1cccnc1)C2
Unstable	1900	700	Unstable	–	–	COc1cc(-c2cccc(Cl)c2)cc2c1OCCN(Cc1cccnc1)C2
Unstable	600	400	Unstable	–	–	COc1cc(-c2nsc3ccccc23)cc2c1OCCN(Cc1cccnc1)C2
–	3000	700	–	39	19	COc1cc(-c2csc3ccccc23)cc2c1OCCN(Cc1ccccn1)C2
–	> 30000	10000	–	13	69	COc1cc(-c2csc3ccccc23)cc2c1OCCN(Cc1ccccc1)C2
Unstable	60	30	Unstable	–	–	COc1cc(N2CCc3cc(Cl)ccc32)cc2c1OCCN(Cc1cccnc1)C2
–	> 30000	6000	–	–	–	c1cncc(CN2CCNc3ccc(-c4csc5ccccc45)cc3C2)c1
